*1 amine or outer side, *2 acyl side, *3 side chain or, on linkers, in order; H or OH if unused. Where a SMILES comes first, the peptide text is derived from it. Bridges are numbered along the chain shown (N, C = ends). [ ]: non-standard residue; d: D form. X1 = O=C(CC[C@H](N[*:1])C(=O)[*:2])CN[*:3]; X4 = O=C([C@@H](N[*:1])C(O)c1ccccc1)[*:2]; X5 = O=C(CN[*:3])C[C@H](N[*:1])C(=O)[*:2]; pY = N[C@@H](Cc1ccc(OP(=O)(O)O)cc1)C(=O)O; hPhe = N[C@@H](CCc1ccccc1)C(=O)O; Tic = O=C(O)[C@@H]1Cc2ccccc2CN1; Nle = CCCC[C@H](N)C(=O)O; CO = O=C([*:1])[*:2]
Tests used:
[1] = biological target: T1, Tyrosine-protein phosphatase non-receptor type 6 (Homo sapiens, UniProt P29350); experiment: Concentration required to stimulate SHP-1 enzymatic activity by 50%
T1 sequence (P29350 whole entry): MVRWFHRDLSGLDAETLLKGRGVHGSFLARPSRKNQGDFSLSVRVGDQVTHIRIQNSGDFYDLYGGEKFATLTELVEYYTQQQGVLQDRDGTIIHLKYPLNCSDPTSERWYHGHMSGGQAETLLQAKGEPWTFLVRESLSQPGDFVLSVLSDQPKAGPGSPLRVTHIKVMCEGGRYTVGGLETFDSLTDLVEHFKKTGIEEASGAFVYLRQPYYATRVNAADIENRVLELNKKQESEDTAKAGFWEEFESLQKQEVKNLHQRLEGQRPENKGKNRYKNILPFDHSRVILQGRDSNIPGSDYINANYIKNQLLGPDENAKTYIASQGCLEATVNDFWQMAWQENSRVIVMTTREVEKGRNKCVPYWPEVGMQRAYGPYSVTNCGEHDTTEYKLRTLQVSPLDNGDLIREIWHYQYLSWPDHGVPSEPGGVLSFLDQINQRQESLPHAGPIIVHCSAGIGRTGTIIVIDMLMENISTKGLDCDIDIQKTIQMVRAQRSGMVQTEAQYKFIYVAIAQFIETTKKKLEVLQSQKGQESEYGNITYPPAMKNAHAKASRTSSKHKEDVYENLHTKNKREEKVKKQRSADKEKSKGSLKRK
Method in brief: (§1)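 SHP-1 activity on p-nitrophenyl phosphate (10 mM) in 50 mM Hepes pH 7.4, 50 mM NaCl, 1 mM EDTA, 1 mM TCEP with 0-500 µM peptide. Enzyme (0.5 µg) added last, 30 min at room temperature, stopped with 1 M NaOH, A405 read. Activity relative to no-peptide enzyme. Duplicates, mean of three independent experiments. Not active: maximal activity ≤0.4 relative to Ros pY2267.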

[2] = biological target: T1, Tyrosine-protein phosphatase non-receptor type 6; experiment: Dissociation constant for the interaction with the GST-N-SH2 domain of SHP-1
Method in brief: (§2)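 SPR at room temperature in 10 mM Hepes pH 7.4, 150 mM NaCl, 3.4 mM EDTA, 0.005% Tween20. Biotinylated peptides captured on the chip to 20-40 RU. FPLC-purified GST-SHP-1 N-SH2 was injected 5 min at 30 µL/min, then dissociation was followed. Blank flow cell subtracted. Equilibrium RU vs domain concentration was fit to a one-site hyperbola for Kd.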

[3] = biological target: T1, Tyrosine-protein phosphatase non-receptor type 6; experiment: Concentration required to stimulate SHP-1 enzymatic activity by 50%; not active; method in brief: as §1
[4] = biological target: T1, Tyrosine-protein phosphatase non-receptor type 6; experiment: Dissociation constant for the interaction with the GST-N-SH2 domain of SHP-1; nb is no binding; method in brief: as §2

Compound	EC50 ([1]; read-out: EC50) [µM]	Kd [2] [µM]	EC50 [3]	Kd [4]	EC50 [1]
CSCC[C@H](NC(=O)[C@H](Cc1ccc(OP(=O)(O)O)cc1)NC(=O)[C@H](CC(N)=O)NC(=O)[C@H](CC(C)C)NC(=O)CNC(=O)[C@@H](N)CCC(=O)O)C(=O)N[C@H](C(=O)N[C@@H](Cc1ccccc1)C(N)=O)C(C)C (H-EGLN[pY]MVF-NH2)	140	1	–	–	–
CSCC[C@@H]1NC(=O)[C@H](Cc2ccc(OP(=O)(O)O)cc2)NC(=O)[C@@H](NC(=O)[C@H](CC(C)C)NC(=O)CNC(=O)[C@@H](N)CCC(=O)O)CCCCNC(=O)NCC(=O)C[C@@H](C(=O)N[C@@H](CC(C)C)C(=O)O)NC1=O (H-EGLK[pY]M[X5]L-OH; linker 4-7 via CO)	–	0.11	Not Active	–	–
CC[C@H](C)[C@H](NC(=O)[C@@H]1Cc2ccccc2CN1C(=O)[C@H](Cc1ccc(OP(=O)(O)O)cc1)NC(=O)[C@H](CC(N)=O)NC(=O)[C@H](CC(C)C)NC(=O)CNC(=O)[C@@H](N)CCC(=O)O)C(=O)N1Cc2ccccc2C[C@H]1C(N)=O (H-EGLN[pY][Tic]I[Tic]-NH2)	–	–	Not Active	Not Active	–
CSCC[C@@H]1NC(=O)[C@H](Cc2ccc(OP(=O)(O)O)cc2)NC(=O)[C@@H](NC(=O)[C@H](CC(C)C)NC(=O)CNC(=O)[C@@H](N)CCC(=O)O)CCCCNC(=O)CC[C@@H](C(=O)N[C@@H](CC(C)C)C(=O)O)NC1=O (H-EGLK[pY]MEL-OH; lactam 4-7)	–	–	Not Active	Not Active	–
CCCC[C@H](NC(=O)[C@H](Cc1ccc(OP(=O)(O)O)cc1)NC(=O)[C@H](CC(N)=O)NC(=O)[C@H](CC(C)C)NC(=O)CNC(=O)[C@@H](N)CCC(=O)O)C(=O)N[C@H](C(=O)N[C@@H](Cc1ccccc1)C(N)=O)C(C)C (H-EGLN[pY][Nle]VF-NH2)	60	0.23	–	–	–
CSCC[C@@H]1NC(=O)[C@H](Cc2ccc(OP(=O)(O)O)cc2)NC(=O)[C@@H](NC(=O)[C@H](CC(C)C)NC(=O)CNC(=O)[C@@H](N)CCC(=O)O)CCCCNC(=O)NCC(=O)CC[C@@H](C(=O)N[C@@H](CC(C)C)C(=O)O)NC1=O (H-EGLK[pY]M[X1]L-OH; linker 4-7 via CO)	–	0.21	–	–	Not Active

Further lines, results first:

EC50 ([1]; read-out: EC50) [µM]	Kd [2] [µM]	EC50 [3]	Kd [4]	EC50 [1]	Compound
220	0.16	–	–	–	CC(C)C[C@H](NC(=O)[C@@H](NC(=O)[C@@H](NC(=O)[C@H](Cc1ccc(OP(=O)(O)O)cc1)NC(=O)[C@H](CC(N)=O)NC(=O)[C@H](CC(C)C)NC(=O)CNC(=O)[C@@H](N)CCC(=O)O)C(C)c1ccccc1)C(C)C)C(N)=O (stereo in doubt; 5b)
85	0.29	–	–	–	CSCC[C@H](NC(=O)[C@H](Cc1ccc(OP(=O)(O)O)cc1)NC(=O)[C@H](CC(N)=O)NC(=O)[C@H](CC(C)C)NC(=O)CNC(=O)[C@@H](N)CCC(=O)O)C(=O)N[C@H](C(=O)N[C@H](C(N)=O)C(O)c1ccccc1)C(C)C (stereo partly specified) (H-EGLN[pY]MV[X4]-NH2)
140	0.9	–	–	–	CC(C)C[C@H](NC(=O)[C@@H](NC(=O)[C@H](CCc1ccccc1)NC(=O)[C@H](Cc1ccc(OP(=O)(O)O)cc1)NC(=O)[C@H](CC(N)=O)NC(=O)[C@H](CC(C)C)NC(=O)CNC(=O)[C@@H](N)CCC(=O)O)C(C)C)C(N)=O (H-EGLN[pY][hPhe]VL-NH2)
70	0.69	–	–	–	CC(C)C[C@H](NC(=O)[C@@H](NC(=O)[C@H](Cc1ccccc1)NC(=O)[C@H](Cc1ccc(OP(=O)(O)O)cc1)NC(=O)[C@H](CC(N)=O)NC(=O)[C@H](CC(C)C)NC(=O)CNC(=O)[C@@H](N)CCC(=O)O)C(C)C)C(N)=O (H-EGLN[pY]FVL-NH2)
160	1.44	–	–	–	CSCC[C@H](NC(=O)[C@H](Cc1ccc(OP(=O)(O)O)cc1)NC(=O)[C@H](CC(N)=O)NC(=O)[C@H](CC(C)C)NC(=O)CNC(=O)[C@@H](N)CCC(=O)O)C(=O)N[C@H](C(=O)N[C@@H](CC(C)C)C(N)=O)C(C)C (H-EGLN[pY]MVL-NH2)
50	0.24	–	–	–	CC(C)C[C@H](NC(=O)[C@@H](NC(=O)[C@@H](NC(=O)[C@H](Cc1ccc(OP(=O)(O)O)cc1)NC(=O)[C@H](CC(N)=O)NC(=O)[C@H](CC(C)C)NC(=O)CNC(=O)[C@@H](N)CCC(=O)O)C(C)c1ccccc1)C(C)C)C(N)=O (stereo in doubt; 5a)
220	1.08	–	–	–	CC(C)C[C@H](NC(=O)[C@@H](NC(=O)[C@@H](NC(=O)[C@H](Cc1ccc(OP(=O)(O)O)cc1)NC(=O)[C@H](CC(N)=O)NC(=O)[C@H](CC(C)C)NC(=O)CNC(=O)[C@@H](N)CCC(=O)O)C(O)c1ccccc1)C(C)C)C(N)=O (stereo partly specified) (H-EGLN[pY][X4]VL-NH2)
